Measured values as given in ChEMBL document CHEMBL3745705, “Discovery of Oral VEGFR-2 Inhibitors with Prolonged Ocular Retention That Are Efficacious in Models of Wet Age-Related Macular Degeneration” (J Med Chem, 2015).
≈ marks a conversion by molar mass, not a printed value.

Assays:
Mus musculus [1] = test: Antiangiogenic activity in po dosed C57BL/6 mouse laser-induced choroidal neovascularization assessed as inhibition of neovascular lesion formation administered qd for 6 days measured on day 7 by microscopic analysis; type: functional; conditions: C57BL/6, po
Mus musculus [2] = species: Mus musculus; test: animal or person; conditions: C57BL/6, po, read-out: INH
[3] = Aqueous solubility of the compound at pH 6.8; conditions: aqueous medium
[4] = target: Voltage-gated inwardly rectifying potassium channel KCNH2 (Homo sapiens, UniProt Q12809); test: Inhibition of human ERG channel by automated Q-patch assay
Mus musculus [5] = test: Antiangiogenic activity in mouse model of laser-induced choroidal neovascularization assessed as inhibition of neovascular lesion formation at 100 mg/kg, po bid for 7 days; type: functional; conditions: 168 h
[6] = Plasma concentration in mouse model of laser-induced choroidal neovascularization at 100 mg/kg, po bid for 7 days measured 16 hrs post last dose; type: ADME, organism-based
Rattus norvegicus [7] = test: Antiangiogenic activity in po dosed Brown Norway rat laser-induced choroidal neovascularization model assessed as inhibition of neovascular lesion formation administered qd for 14 days by microscopic analysis; type: functional; conditions: 336 h
Procedure, shortened: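 Male Brown Norway rats, about 12 weeks old, dosed by oral gavage starting about 1 h before laser. Lesions were made under ketamine/xylazine i.p. (40–80 / 5–10 mg/kg) with 532 nm laser pulses (30 ms, 190 mW, 200 µm spot), about 4 lesions per eye and 10 rats per group. Vessels were labelled with i.v. 2,000 kD FITC dextran, eyes fixed in 4% paraformaldehyde, and CNV area measured blinded.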

Plasma [8] = test: Dose normalized AUC (0 to 24 hrs) in Brown Norway rat plasma at 2 mg/kg, po; type: ADME, organism-based; conditions: in vivo
[9] = Dose normalized AUC (0 to 24 hrs) in Brown Norway rat retina at 2 mg/kg, po; type: ADME, organism-based; conditions: in vivo
[10] = Dose normalized AUC (0 to 24 hrs) in Brown Norway rat posteior eye cup at 2 mg/kg, po; type: ADME, organism-based; conditions: in vivo
Plasma [11] = test: Dose normalized Cmax in Brown Norway rat plasma at 2 mg/kg, po; type: ADME, organism-based; conditions: in vivo
Procedure, shortened: (§1)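 Single oral dose to three-month-old Brown Norway rats as a suspension in 0.5% MC/0.1% tween 80, WFI. Retina, posterior eye cup (RPE/choroid/sclera) and plasma collected from 2 rats per time point up to 144 h. Tissues homogenized, plasma proteins precipitated, drug quantified by LC-MS/MS.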

[12] = Dose normalized Cmax in Brown Norway rat retina at 2 mg/kg, po; type: ADME, organism-based; conditions: in vivo; procedure, shortened: as §1
[13] = Dose normalized Cmax in Brown Norway rat posteior eye cup at 2 mg/kg, po; type: ADME, organism-based; conditions: in vivo; procedure, shortened: as §1
Plasma [14] = test: Dose normalized plasma concentration in Brown Norway rat plasma at 2 mg/kg, po measured at 24 hrs by LC-MS/MS analysis; type: ADME, organism-based; conditions: in vivo; procedure, shortened: as §1
[15] = Dose normalized drug uptake in Brown Norway rat retina at 2 mg/kg, po by LC-MS/MS analysis; type: ADME, organism-based; conditions: in vivo; procedure, shortened: as §1
Rattus norvegicus [16] = test: AUC (0 to 8 hrs) in Brown Norway rat at 3 mg/kg, po by LC-MS/MS analysis; type: ADME, organism-based; parameters: dose 3 mg/kg, time < 8 hr, route oral; conditions: in vivo
[17] = Volume of distribution at steady state in Brown Norway rat at 3 mg/kg, po or 1 mg/kg, iv by LC-MS/MS analysis; type: ADME, organism-based; conditions: in vivo, read-out: Vdss
[18] = Half life in Brown Norway rat at 3 mg/kg, po or 1 mg/kg, iv by LC-MS/MS analysis; type: ADME, organism-based; conditions: in vivo
[19] = Cmax in Brown Norway rat at 3 mg/kg, po or 1 mg/kg, iv by LC-MS/MS analysis; type: ADME, organism-based; conditions: in vivo
Rattus norvegicus [20] = test: Oral bioavailability in Brown Norway rat at 3 mg/kg by LC-MS/MS analysis; type: ADME, organism-based; conditions: in vivo
[21] = Drug uptake in Brown Norway rat posteior eye cup at 2 mg/kg, po; type: ADME, organism-based; conditions: in vivo; procedure, shortened: as §1
Plasma [22] = test: Dose normalized AUC (0 to 24 hrs) in Brown Norway rat plasma at 6 mg/kg, po; type: ADME, organism-based; conditions: in vivo
[23] = Dose normalized AUC (0 to 24 hrs) in Brown Norway rat retina at 6 mg/kg, po; type: ADME, organism-based; conditions: in vivo
[24] = Dose normalized AUC (0 to 24 hrs) in Brown Norway rat posteior eye cup at 6 mg/kg, po; type: ADME, organism-based; conditions: in vivo
Plasma [25] = test: Dose normalized Cmax in Brown Norway rat plasma at 6 mg/kg, po; type: ADME, organism-based; conditions: in vivo
[26] = Dose normalized Cmax in Brown Norway rat retina at 6 mg/kg, po; type: ADME, organism-based; conditions: in vivo
[27] = Dose normalized Cmax in Brown Norway rat posteior eye cup at 6 mg/kg, po; type: ADME, organism-based; conditions: in vivo
Plasma [28] = test: Dose normalized plasma concentration in Brown Norway rat plasma at 6 mg/kg, po measured at 24 hrs by LC-MS/MS analysis; type: ADME, organism-based; conditions: in vivo
[29] = Dose normalized drug uptake in Brown Norway rat retina at 6 mg/kg, po by LC-MS/MS analysis; type: ADME, organism-based; conditions: in vivo
Rattus norvegicus [30] = test: AUC (0 to 8 hrs) in Brown Norway rat at 10 mg/kg, po by LC-MS/MS analysis; type: ADME, organism-based; parameters: dose 10 mg/kg, time < 8 hr, route oral; conditions: in vivo
[31] = Volume of distribution at steady state in Brown Norway rat at 10 mg/kg, po or 1 mg/kg, iv by LC-MS/MS analysis; type: ADME, organism-based; conditions: in vivo, read-out: Vdss
Procedure, shortened: (§2)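 Brown Norway rats dosed i.v. at 1 mg/kg (n = 2; NMP/PG/cremophorEL/PBS or NMP/PEG 300/WFI vehicle) or p.o. at 3 or 10 mg/kg (n = 3; 0.5% MC/0.1% tween 80, WFI). Clearance, Vdss, t1/2, Cmax, AUC 0-8h and oral bioavailability calculated from plasma levels.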

[32] = Half life in Brown Norway rat at 10 mg/kg, po or 1 mg/kg, iv by LC-MS/MS analysis; type: ADME, organism-based; conditions: in vivo; procedure, shortened: as §2
[33] = Cmax in Brown Norway rat at 10 mg/kg, po or 1 mg/kg, iv by LC-MS/MS analysis; type: ADME, organism-based; conditions: in vivo; procedure, shortened: as §2
Rattus norvegicus [34] = test: Oral bioavailability in Brown Norway rat at 10 mg/kg by LC-MS/MS analysis; type: ADME, organism-based; conditions: in vivo; procedure, shortened: as §2
[35] = Dose normalized drug uptake in Brown Norway rat posteior eye cup at 6 mg/kg, po; type: ADME, organism-based; conditions: in vivo

Chain of Voltage-gated inwardly rectifying potassium channel KCNH2 (Q12809 whole entry): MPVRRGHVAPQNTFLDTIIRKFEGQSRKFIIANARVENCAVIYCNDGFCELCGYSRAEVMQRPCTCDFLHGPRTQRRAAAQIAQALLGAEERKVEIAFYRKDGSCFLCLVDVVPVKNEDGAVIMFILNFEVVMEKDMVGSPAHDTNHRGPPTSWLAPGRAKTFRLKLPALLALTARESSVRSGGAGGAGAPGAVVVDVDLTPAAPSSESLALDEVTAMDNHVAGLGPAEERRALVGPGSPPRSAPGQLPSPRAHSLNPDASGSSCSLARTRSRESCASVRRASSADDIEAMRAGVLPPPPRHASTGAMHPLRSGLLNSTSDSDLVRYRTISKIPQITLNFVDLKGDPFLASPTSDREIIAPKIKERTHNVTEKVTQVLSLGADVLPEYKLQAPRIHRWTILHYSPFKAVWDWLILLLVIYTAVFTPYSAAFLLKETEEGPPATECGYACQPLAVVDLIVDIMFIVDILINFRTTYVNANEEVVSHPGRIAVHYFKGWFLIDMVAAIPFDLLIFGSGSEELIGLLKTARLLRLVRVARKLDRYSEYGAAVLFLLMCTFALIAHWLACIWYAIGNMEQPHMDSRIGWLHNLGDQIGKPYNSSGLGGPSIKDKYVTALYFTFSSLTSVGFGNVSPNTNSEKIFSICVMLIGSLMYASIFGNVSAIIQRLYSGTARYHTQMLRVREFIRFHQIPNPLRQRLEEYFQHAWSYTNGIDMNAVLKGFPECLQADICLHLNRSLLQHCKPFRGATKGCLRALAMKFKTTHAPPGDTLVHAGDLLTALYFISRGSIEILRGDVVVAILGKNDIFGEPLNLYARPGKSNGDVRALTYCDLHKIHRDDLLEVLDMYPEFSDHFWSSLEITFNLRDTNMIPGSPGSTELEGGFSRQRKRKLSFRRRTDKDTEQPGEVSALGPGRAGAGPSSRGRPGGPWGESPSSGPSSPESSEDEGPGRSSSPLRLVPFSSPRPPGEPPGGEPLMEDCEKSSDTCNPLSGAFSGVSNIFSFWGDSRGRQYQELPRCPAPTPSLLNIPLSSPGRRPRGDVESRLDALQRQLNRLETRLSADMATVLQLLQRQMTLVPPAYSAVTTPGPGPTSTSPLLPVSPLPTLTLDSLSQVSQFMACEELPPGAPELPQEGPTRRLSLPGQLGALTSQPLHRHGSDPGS

C[C@H]1Cc2c(ncnc2Oc2ccc3c(ccn3C(=O)Nc3cccc(C(F)(F)F)c3)c2)CN1
ED50 (Mus musculus [1]): 3.6 mg/kg
ED90 (Mus musculus [1]): 8.5 mg/kg
inhibition in vivo at 10 mg/kg (Mus musculus [2]): 96%

Cc1cncc(NC(=O)n2ccc3cc(Oc4ncnc5c4CCNC5)ccc32)c1
solubility [3]: 190 µM (≈ 76.1 µg/mL)

CC(C)(C)c1cc(NC(=O)n2ccc3cc(Oc4ncnc5c4CCNC5)ccc32)no1
solubility [3]: 167 µM (≈ 72.2 µg/mL)
IC50 [4]: 7 µM
inhibition in vivo at 10 mg/kg (Mus musculus [2]): 83%

Cc1ccc(Nc2nccc(N(C)c3ccc4c(C)n(C)nc4c3)n2)cc1S(N)(=O)=O [PAZOPANIB]
inhibition in vivo at 100 mg/kg (Mus musculus [5]): 93%
concentration at 16 h [6]: 13 µM

O=C(Nc1cccc(C(F)(F)F)c1)n1ccc2cc(Oc3ncnc4c3CCNC4)ccc21
solubility [3]: 84 µM (≈ 38.1 µg/mL)
inhibition in vivo at 10 mg/kg (Mus musculus [2]): 87%

Nc1cc(Oc2ccc3c(ccn3C(=O)Nc3cccc(C(F)(F)F)c3)c2)ncn1
solubility [3]: < 5 µM
inhibition in vivo at 10 mg/kg (Mus musculus [2]): 44%

O=C(Nc1cc(C2CC2)on1)n1ccc2cc(Oc3ncnc4c3CNC4)ccc21
solubility [3]: 110 µM (≈ 44.3 µg/mL)
IC50 [4]: > 30 µM
ED50 (Mus musculus [1]): 1.8 mg/kg
ED90 (Mus musculus [1]): 4.8 mg/kg
ED50 (Rattus norvegicus [7]): 0.7 mg/kg
ED90 (Rattus norvegicus [7]): 2.7 mg/kg
AUC/dose (Plasma [8]): 15014 nM·h/mg/kg
AUC/dose [9]: 2692 nM·h/mg/kg
AUC/dose [10]: 92954 nM·h/mg/kg
Cmax/dose (Plasma [11]): 3225 nM/mg/kg
Cmax/dose [12]: 337 nM/mg/kg
Cmax/dose [13]: 5293 nM/mg/kg
Cp/dose (Plasma [14]): 6 nM/mg/kg
Druguptake/dose [15]: 65 nM/mg/kg
AUC (Rattus norvegicus [16]): 29.4 µM·h
Vd [17]: 0.5 L/kg
half-life [18]: 1.2 h
Cmax [19]: 11 µM
F (Rattus norvegicus [20]): 100%
Druguptake/dose [21]: 3344 nM/mg/kg
inhibition in vivo at 10 mg/kg (Mus musculus [2]): 98%

CC1(c2cc(NC(=O)n3ccc4cc(Oc5ncnc6c5CNC6)ccc43)no2)CC1
inhibition in vivo at 10 mg/kg (Mus musculus [2]): 90%

CCN1CCc2c(ncnc2Oc2ccc3c(ccn3C(=O)Nc3cccc(C(F)(F)F)c3)c2)C1
solubility [3]: < 5 µM
inhibition in vivo at 10 mg/kg (Mus musculus [2]): 81%

CC(C)(C)c1cc(NC(=O)n2ccc3cc(Oc4ncnc5c4CNC5)ccc32)on1
solubility [3]: 232 µM (≈ 97.1 µg/mL)
inhibition in vivo at 10 mg/kg (Mus musculus [2]): 58%

O=C(Nc1cccc(C(F)(F)F)c1)n1ccc2cc(Oc3ncnc4c3CNC4)ccc21
ED50 (Mus musculus [1]): 6.9 mg/kg
ED90 (Mus musculus [1]): 31 mg/kg
inhibition in vivo at 10 mg/kg (Mus musculus [2]): 68%

CC1(c2cc(NC(=O)n3ccc4cc(Oc5ncnc6c5CCNC6)ccc43)n[nH]2)CC1
solubility [3]: 252 µM (≈ 108 µg/mL)
ED50 (Mus musculus [1]): 7.8 mg/kg
ED90 (Mus musculus [1]): 25.3 mg/kg
ED50 (Rattus norvegicus [7]): 2.7 mg/kg
ED90 (Rattus norvegicus [7]): 13.6 mg/kg
AUC/dose (Plasma [22]): 166 nM·h/mg/kg
AUC/dose [23]: 310 nM·h/mg/kg
AUC/dose [24]: 2386 nM·h/mg/kg
Cmax/dose (Plasma [25]): 33 nM/mg/kg
Cmax/dose [26]: 15 nM/mg/kg
Cmax/dose [27]: 110 nM/mg/kg
Cp/dose (Plasma [28]): 0.7 nM/mg/kg
Druguptake/dose [29]: 13 nM/mg/kg
AUC (Rattus norvegicus [30]): 1.12 µM·h
Vd [31]: 22 L/kg
half-life [32]: 2.7 h
Cmax [33]: 0.505 µM
F (Rattus norvegicus [34]): 51%
Druguptake/dose [35]: 102 nM/mg/kg
inhibition in vivo at 10 mg/kg (Mus musculus [2]): 64%

C[C@H]1NCc2ncnc(Oc3ccc4c(ccn4C(=O)Nc4cccc(C(F)(F)F)c4)c3)c21
inhibition in vivo at 10 mg/kg (Mus musculus [2]): 0%

CNCc1cc(Oc2ccc3c(ccn3C(=O)Nc3ccc(F)c(C(F)(F)F)c3)c2)ncn1
inhibition in vivo at 10 mg/kg (Mus musculus [2]): 92%

CC(C)(C)c1cc(NC(=O)n2ccc3cc(Oc4ncnc5c4CNC5)ccc32)no1
solubility [3]: 20 µM (≈ 8.37 µg/mL)
inhibition in vivo at 10 mg/kg (Mus musculus [2]): 83%
